According to ChEMBL document CHEMBL1126086, “Structure-activity studies of potassium channel opening in pinacidil-type cyanoguanidines, nitroethenediamines, thioureas, and ureas” (J Med Chem, 1992):

Assays:
[1] = Ionisation constant (pKa1) due to protonation of the pyridyl ring; assay type: physicochemical; conditions: read-out: pKa1
[2] = Ionisation constant (pKa2) due to […]; assay type: physicochemical; conditions: read-out: pKa2
[3] = organism: Rattus norvegicus; test: Concentration required to cause 15% increase in [86Rb+] efflux from rat portal vein.; assay type: functional
Method in brief: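 Rat portal vein, opened lengthwise, tension 500 mg, equilibrated 30 min in HEPES-buffered PSS (95% O2/5% CO2, 32 °C, pH 7.4), then loaded 80 min with 86RbCl (5 µCi/mL). Perfusate collected every 2 min; rate constant k from released vs. remaining tissue activity. Drug effect = peak k during application vs. basal k (6–10 min prior), as Δk %; n = 4–6.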

[4] = organism: Rattus norvegicus; test: Concentration required to cause 50% inhibition of spontaneous activity in rat portal vein; assay type: functional; conditions: for IC50: Rattus norvegicus
[5] = Ionisation constant (pKa2)

pKa [1]	pKa [2]	IC50 [4] [nM]	Log IC50 [4]	pKa2 [5]	SMILES	pEC15 [3]
2.61	12.2	2			CCC(C)(C)/N=C(\NC#N)Nc1cccnc1	7.4
					C[C@@H](/N=C(/S)Nc1ccncc1)C(C)(C)C.Cl	4
4.89	13	316			C[C@H](/N=C(/S)Nc1ccncc1)C(C)(C)C.Cl	4
			-7		C[C@@H](/N=C(/NC#N)Nc1cccnc1)C(C)(C)C	
		1580			COc1cncc(N/C(=C/[N+](=O)[O-])N[C@H](C)C(C)(C)C)c1	4
			-6		C[C@@H](N/C(=C\[N+](=O)[O-])Nc1cccnc1)C(C)(C)C	3.8
1.86	6.5	15.8			COc1cncc(N/C(=C/[N+](=O)[O-])N[C@@H](C)C(C)(C)C)c1	6.5
		776			C[C@H](N/C(=N/c1ccncc1)NC#N)C(C)(C)C	4.4
		1000		8.86	CC(C)(C)CN/C(=C\[N+](=O)[O-])Nc1cccnc1	4
		31600			CC(C)N/C(=C\[N+](=O)[O-])Nc1cccnc1	<3.5
3.89		20000			CC(C)(C)C1CSC(Nc2cccnc2)=N1 (centres undefined)	
		33.9			C[C@@H](N/C(=N/c1ccncc1)NC#N)C(C)(C)C	5.9
	8.88	316			CC(N/C(=C\[N+](=O)[O-])Nc1cccc(C#N)c1)C(C)(C)C (centres undefined)	4
5.46	> 14	3160			CC(C)(C)CNC(=O)Nc1ccncc1.Cl	3.3
2.28	9.03	31.6			CC(N/C(=C\[N+](=O)[O-])Nc1cccnc1)C(C)(C)C (centres undefined)	5.5
3.08	13.1	200			CC(C)(C)C/N=C(/S)Nc1cccnc1	5
3.57		1000			CC(C)(C)c1csc(Nc2cccnc2)n1	
2.03	8.1	3160			CC(C)(C)C1CN=C(Nc2cccnc2)N1 (centres undefined)	

pKa [1]	pKa [2]	IC50 [4] [nM]	Log IC50 [4]	pKa2 [5]	SMILES	pEC15 [3]
		12.6			CC(C)(C)/N=C(/NC#N)Nc1cccnc1	6.1
		10000			CC(C)(C)CN/C(=C\[N+](=O)[O-])Nc1ccncc1	<3.5
2.7	12				CC(/N=C(/NC#N)Nc1cccnc1)C(C)(C)C (centres undefined)	6.3
		200			CCC(C)(C)/N=C(/S)Nc1cccnc1	5.2
2.97	13.2	50.1			CC(/N=C(/S)Nc1cccnc1)C(C)(C)C (centres undefined)	5.7
3.74	> 14	2000			CC(C)(C)CNC(=O)Nc1cccnc1	4
		3160			CC(C)(C)C(CO)/N=C(/S)Nc1cccnc1 (centres undefined)	<3.5
2.23	11.3				CC(C)(C)C/C(=N/c1cccnc1)NC#N	4.3
		20000			CC(C)(C)CN/C(=C\[N+](=O)[O-])NCc1cccnc1	<3.5
		100000			CCC(C)N1CCN=C1Nc1cccnc1 (centres undefined)	<3
		2000			CC(C)(C)CCN/C(=C\[N+](=O)[O-])Nc1cccnc1	3.5
2.83	11.8	100			CC(C)(C)C/N=C(/NC#N)Nc1cccnc1	5.5
		1000			CC(N/C(=C\[N+](=O)[O-])Nc1ccncc1)C(C)(C)C (centres undefined)	3.3
		3160			O=[N+]([O-])/C=C(/Nc1cccnc1)NC1CCCCC1	3.5
			-5.2		CC(/N=C(/NC#N)Nc1cccnc1)C(C)(C)C (single isomer, unassigned)	
			-8		CC(N/C(=C\[N+](=O)[O-])Nc1cccnc1)C(C)(C)C (single isomer, unassigned)	5.8
4.81	11.3	63.1			CC(N/C(=N\C#N)Nc1ccncc1)C(C)(C)C (centres undefined) [PINACIDIL ANHYDROUS]	5.7

SMILES	pKa [1]	pKa [2]	IC50 [4] [nM]	Log IC50 [4]	pKa2 [5]	pEC15 [3]
CC1(C)CSC(Nc2cccnc2)=N1			31600			
CC1(C)CN=C(Nc2cccnc2)N1		8.2	> 10000			
CC(C)(C)/N=C(\Cc1cccnc1)NC#N	2.71	> 14	5010			3.5
